Experimental data: PMC8322834 (Biochemistry, 2020)
Converted amounts (≈) assume the structure as drawn. “Also recorded” adds a separate entry of the source. Non-standard residues stand in square brackets, D forms with d. Residues, ends and D or L forms follow the SMILES beside them. *: point of attachment. X1 = N=c1ccc2c(-c3ccc(C(=O)NCCCCCN4C(=O)CC(*)C4=O)cc3C(=O)O)c3ccc(N)c(S(=O)(=O)O)c3oc-2c1S(=O)(=O)O

Experiments:
[1] = target: T1, ADP-DnaK (Escherichia coli, UniProt P0A6Y8); test: steady-state fluorescence anisotropy, direct binding to ADP-DnaK; set-up: species or system E. coli; conditions: Q taken to be 1.0, Figure S3
[2] = target: DnaK (ADP-state) (Escherichia coli, UniProt P0A6Y8); test: native gel electrophoresis; format: binding, E. coli
How it was run: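 DnaK (5 μM) was incubated with test peptide (0–50 μM, independent samples) for 1 hr at 21.5 ± 0.5 °C. Native gels used 32 mM Tris-acetate pH 7.5 running buffer at 200 V for 5 hrs, water-cooled. DnaK band intensity profiles were fit to a sum of two Gaussians to build binding isotherms. KD1 is the mean of n = 3 independent experiments ± standard error.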

[3] = target: T1, ADP-DnaK; test: steady-state fluorescence anisotropy, competitive binding to ADP-DnaK; set-up: species or system E. coli
[4] = tested on: nascent apoMb biosynthesis (cell-free transcription-translation); test: cell-free expression of apoMb; format: biochemical, E. coli; conditions: 37 °C, 20 min
[5] = far-UV circular dichroism; format: physicochemical; conditions: 1.3 mM HEPES (pH 7.0), room temperature
How it was run: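 Test peptide at 20 μM in 1.3 mM HEPES pH 7.0, room temperature. Far-UV spectra recorded from 190 to 260 nm in 1 nm steps at 20 s/step. Each spectrum is the average of n = 2 independent experiments. Secondary structure was deconvoluted with CONTINLL.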

[6] = tested on: wild-type E. coli (ATCC 25922) cells; format: cell-based; conditions: ATCC 25922, 18 h
[7] = tested on: DnaK/DnaJ/GrpE (K/J/E); conditions: simple buffer conditions, 400 μM KLR-70, 30 °C, 1 hr
[8] = tested on: GroEL/ES; conditions: c.f. mix, purified GroEL (0.5 μM) / GroES (1.0 μM), 30 °C, 1 hr, Figure S5

T1 sequence (P0A6Y8 whole entry): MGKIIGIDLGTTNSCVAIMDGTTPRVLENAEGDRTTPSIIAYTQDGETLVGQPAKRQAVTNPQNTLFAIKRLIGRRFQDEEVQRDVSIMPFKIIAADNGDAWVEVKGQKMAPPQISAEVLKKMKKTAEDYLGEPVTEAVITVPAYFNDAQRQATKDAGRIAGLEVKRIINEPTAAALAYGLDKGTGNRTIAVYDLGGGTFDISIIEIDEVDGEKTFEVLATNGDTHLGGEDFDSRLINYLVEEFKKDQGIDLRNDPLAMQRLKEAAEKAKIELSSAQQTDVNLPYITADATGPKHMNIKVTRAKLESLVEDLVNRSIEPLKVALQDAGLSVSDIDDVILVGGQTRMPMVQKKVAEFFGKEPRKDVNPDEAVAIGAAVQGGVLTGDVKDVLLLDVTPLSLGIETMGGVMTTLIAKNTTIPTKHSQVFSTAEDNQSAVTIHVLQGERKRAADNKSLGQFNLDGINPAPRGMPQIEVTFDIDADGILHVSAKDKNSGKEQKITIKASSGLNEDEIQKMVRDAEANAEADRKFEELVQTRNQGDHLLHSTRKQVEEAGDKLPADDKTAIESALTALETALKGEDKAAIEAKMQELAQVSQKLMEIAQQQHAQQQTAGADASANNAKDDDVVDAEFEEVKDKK
DnaK (ADP-state), sequence (P0A6Y8 whole entry): as above

Structure (SMILES): CC(C)C[C@H](NC(=O)[C@H](CCCCN)NC(=O)[C@H](CCCCN)NC(=O)CNC(=O)[C@H](CCCNC(=N)N)NC(=O)[C@@H](N)CCCNC(=N)N)C(=O)N[C@@H](CC(C)C)C(=O)N[C@@H](CC(C)C)C(=O)N[C@@H](CC(C)C)C(=O)N[C@@H](CC(C)C)C(=O)N[C@@H](CCCCN)C(=O)N[C@@H](CCCCN)C(=O)N[C@@H](CCCCN)C(=O)NCC(=O)N[C@@H](CSC1CC(=O)N(CCCCCNC(=O)c2ccc(-c3c4ccc(=N)c(S(=O)(=O)O)c-4oc4c(S(=O)(=O)O)c(N)ccc34)c(C(=O)O)c2)C1=O)C(=O)O (stereo partly drawn) [KLR-70-C-AF488] (H-RRGKKLLLLLKKKGC(X1)-OH; N-terminus and C-terminus assumed)
- change in total fluorescence intensity in presence of ADP-DnaK [1]: no statistically significant changes in total fluorescence intensity

Structure (SMILES): CC(C)C[C@H](NC(=O)[C@H](CCCCN)NC(=O)[C@H](CCCCN)NC(=O)CNC(=O)[C@H](CCCNC(=N)N)NC(=O)[C@@H](N)CCCNC(=N)N)C(=O)N[C@@H](CC(C)C)C(=O)N[C@@H](CC(C)C)C(=O)N[C@@H](CC(C)C)C(=O)N[C@@H](CC(C)C)C(=O)N[C@@H](CCCCN)C(=O)N[C@@H](CCCCN)C(=O)N[C@@H](CCCCN)C(=O)NCC(=O)O [KLR-70] (H-RRGKKLLLLLKKKG-OH)
- Kd [2]: 0.158 ± 0.073 µM
- Kd [3]: 0.89 ± 0.39 µM
- effect on nascent apoMb expression ([4]; 150 μM peptide, Δtig S30 extract, pH 7.0, n = 3): does not have any influence on apoMb production
- effect on nascent apoMb synthesis ([4]; 60 – 150 μM KLR-70, Δtig S30 extract, pH 7.0, n = 3): nascent protein synthesis is not disrupted
- effect on nascent apoMb synthesis ([4]; 200 – 400 μM KLR-70, Δtig S30 extract, pH 7.0, n = 3): Partial inhibition of protein expression
- highest KLR-70 concentration not disrupting cell-free protein expression ([4]; Δtig E. coli cell-free system): up to 150 μM
- secondary structure in solution [5]: mostly unordered; also recorded: predominantly unstructured in solution
- MIC [6]: 41 to 83 mg/L
- inhibition of K/J/E-mediated luciferase refolding [7]: fully inhibits K/J/E-mediated luciferase refolding
- effect on GroEL/ES-mediated luciferase refolding [8]: only weakly reduces the GroEL/ES-mediated refolding of luciferase

Structure (SMILES): CC[C@H](C)[C@H](NC(=O)[C@@H](CCCNC(=N)N)NC(=O)[C@H](CCCNC(=N)N)NC(=O)[C@@H]1CCCN1C(=O)[C@@H]1CCCN1C(=O)[C@H](CCCNC(=N)N)NC(=O)[C@@H]1CCCN1C(=O)[C@H](CCCNC(=N)N)NC(=O)[C@@H]1CCCN1C(=O)[C@H](CC(C)C)NC(=O)[C@H](Cc1ccc(O)cc1)NC(=O)[C@@H]1CCCN1C(=O)[C@@H]1CCCN1C(=O)[C@H](CCCCN)NC(=O)[C@H](CC(=O)O)NC(=O)[C@@H](N)C(C)C)C(=O)N[C@@H](Cc1ccc(O)cc1)C(=O)N[C@@H](CC(N)=O)C(=O)N[C@H](CCCNC(=N)N)C(N)=O [Onc112, reference compound] (H-VDKPPYLPRPRPPR[dR]IYN[dR]-NH2)
- MIC [6]: 5 mg/L (≈ 2.09 µM)
